# Reference: ChEMBL document CHEMBL1124674, “Chemical and biological properties of a new series of cis-diammineplatinum(II) antitumor agents containing three nitrogen donors: cis-[Pt(NH3)2(N-donor)Cl]+” (J Med Chem, 1989)
# Test system: Mus musculus
# Assay: Compound is tested against sarcoma 180 ascites (S180a) in female CFW mice, and evaluated for the best percent of increase in life span at optimal dose of 40 mg/kg
# Type: functional, organism-based
# Design: dose 40 mg/kg
# Procedure, shortened: (§1)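 Female CFW mice (18-25 g) were inoculated ip with 2×10^6 S180a cells on day 0. Single ip dose in 0.5 mL water on day 1, over 6 dose-doublings up to 320 mg/kg, 6 mice per dose. Controls got water; the cisplatin control got 8 mg/kg in 0.15 M NaCl. Run for twice control MST, with survivors counted dead then. %ILS, ≥50% = active.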
row,Substance,ILS [%]
1,cis[Pt(NH3)2(N1-4-chloropyridine)Cl]Cl,77
2,cis[Pt(NH3)2(N1-4-methylpyridine)Cl]Cl,83
3,cis[Pt(NH3)2(N1-pyridine)Cl]Cl,103
4,cis[Pt(NH3)2(N3-1-methylcytosine)Cl]NO3,73

# Test system: Mus musculus
# Assay: Compound is tested against sarcoma 180 ascites (S180a) in female CFW mice, and evaluated for the best percent of increase in life span at optimal dose of 80 mg/kg
# Type: functional, organism-based
# Design: dose 80 mg/kg
# Procedure, shortened: as §1
row,Substance,ILS [%]
1,[Pt(NH3)2(N1-pyridine)Cl]Cl,17
2,cis[Pt(NH3)2(N1-3-hydroxypyridine)Cl]Cl,69
3,cis[Pt(NH3)2(N1-4-bromopyridine)Cl]Cl,102
4,cis[Pt(NH3)2(N1-6-methoxy-3-hydroxy-hydroxypyridine)Cl]Cl H2O,93
5,cis[Pt(NH3)2(N1-cytisine)Cl]Cl,92
6,cis[Pt(NH3)2(N1-methyl isonicotinate)Cl]Cl,31
7,cis[Pt(NH3)2(N1-pyridine)Cl]Cl,26
8,"cis[Pt(NH3)2(N3-2,deoxycytidine)Cl]Cl",85
9,"cis[Pt(NH3)2(N7-2,deoxyguanosine)Cl]NO3; H2O",88

# Test system: Mus musculus
# Assay: Compound is tested against sarcoma 180 ascites (S180a) in female CFW mice, and evaluated for the best percent of increase in life span at optimal dose of 8 mg/kg
# Type: functional, organism-based
# Design: dose 8 mg/kg
# Procedure, shortened: as §1
row,Substance,ILS [%]
1,CISPLATIN,81

# Test system: Mus musculus
# Assay: Compound is tested against sarcoma 180 ascites (S180a) in female CFW mice, and evaluated for the best percent of increase in life span at optimal dose of 160 mg/kg
# Type: functional, organism-based
# Design: dose 160 mg/kg
# Procedure, shortened: as §1
row,Substance,ILS [%]
1,cis[Pt(NH3)2(N1-6-methyl-hydroxypyridine)Cl]Cl,93
2,cis[Pt(NH3)2(N1-hydroxypyridine)Cl]Cl H2O,97
3,cis[Pt(NH3)2(N3-1-beta-D-arabinofuranosylcytocin)Cl]NO3.H2O,51
4,cis[Pt(NH3)2(N3-5-methylcytosine)Cl]NO3,84
5,cis[Pt(NH3)2(N7-guanosine)Cl]NO3,79

# Test system: Mus musculus
# Assay: Compound is tested against sarcoma 180 ascites (S180a) in female CFW mice, and evaluated for the best percent of increase in life span at optimal dose of 320 mg/kg
# Type: functional, organism-based
# Design: dose 320 mg/kg
# Procedure, shortened: as §1
row,Substance,ILS [%]
1,cis[Pt(NH3)2(N3-cytidinepyridine)Cl]NO3,30
